pIC50: −log10 of the molar value.

Holding throughout (assay type): tissue-based
For experiment [1], the target named is Calcium-activated potassium channel subunit alpha-1 (Rattus norvegicus) (UniProt Q62976). The experiment can be described thus: (§1) Induction of BK channel mediated vasorelaxation activity in Kcl-induced contraction in Wistar rat aorta. A digest of the protocol: (§2)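 Endothelium-denuded thoracic aortic rings from male normotensive Wistar rats (250-350 g), equilibrated 60 min. Denudation was confirmed by acetylcholine relaxation below 10% of KCl tone. Rings were precontracted with 20 mM KCl; at plateau, 3-fold increasing concentrations were added cumulatively. Efficacy was maximal relaxation as % of KCl tone. pIC50 was -log molar concentration halving tone, not derived if efficacy was below 50%. 5-10 experiments.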
Calcium-activated potassium channel subunit alpha-1 (Rattus norvegicus), sequence (Q62976 whole entry): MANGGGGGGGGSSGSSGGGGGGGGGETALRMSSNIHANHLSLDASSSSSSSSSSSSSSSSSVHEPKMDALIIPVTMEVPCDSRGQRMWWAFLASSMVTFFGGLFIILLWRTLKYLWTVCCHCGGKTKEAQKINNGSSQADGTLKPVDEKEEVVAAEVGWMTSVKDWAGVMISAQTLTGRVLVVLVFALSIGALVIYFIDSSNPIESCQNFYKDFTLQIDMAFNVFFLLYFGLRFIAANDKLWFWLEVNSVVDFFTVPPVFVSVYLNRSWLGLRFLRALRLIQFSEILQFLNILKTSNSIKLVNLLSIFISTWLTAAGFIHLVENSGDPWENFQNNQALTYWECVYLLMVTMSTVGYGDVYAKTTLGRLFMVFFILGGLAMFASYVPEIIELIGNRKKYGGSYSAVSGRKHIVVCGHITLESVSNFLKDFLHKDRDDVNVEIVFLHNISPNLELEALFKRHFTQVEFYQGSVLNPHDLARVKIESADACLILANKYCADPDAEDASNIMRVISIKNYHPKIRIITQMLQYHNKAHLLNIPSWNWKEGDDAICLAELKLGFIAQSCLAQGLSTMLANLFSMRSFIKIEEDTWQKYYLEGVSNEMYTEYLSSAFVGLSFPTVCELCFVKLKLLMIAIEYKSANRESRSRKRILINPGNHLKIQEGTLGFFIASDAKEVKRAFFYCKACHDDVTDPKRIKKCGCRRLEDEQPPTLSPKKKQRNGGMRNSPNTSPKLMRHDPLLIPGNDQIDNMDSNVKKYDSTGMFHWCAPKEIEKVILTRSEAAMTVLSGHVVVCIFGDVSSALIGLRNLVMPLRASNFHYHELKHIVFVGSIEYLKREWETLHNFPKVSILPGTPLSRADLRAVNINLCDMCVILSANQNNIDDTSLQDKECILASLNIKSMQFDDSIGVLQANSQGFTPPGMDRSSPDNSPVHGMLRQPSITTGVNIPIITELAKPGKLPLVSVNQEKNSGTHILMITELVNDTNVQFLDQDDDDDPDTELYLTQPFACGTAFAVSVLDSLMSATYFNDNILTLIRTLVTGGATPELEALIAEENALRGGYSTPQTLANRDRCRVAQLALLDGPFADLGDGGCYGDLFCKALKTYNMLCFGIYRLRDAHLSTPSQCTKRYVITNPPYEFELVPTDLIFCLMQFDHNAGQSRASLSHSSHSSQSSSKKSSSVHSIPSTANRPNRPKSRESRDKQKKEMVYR

Experiment [2] has as its target Calcium-activated potassium channel subunit alpha-1 (Rattus norvegicus, UniProt Q62976). The experiment is described as §1. A digest of the protocol:
as §2

The target of experiment [3] is Calcium-activated potassium channel subunit alpha-1 (Rattus norvegicus) (UniProt Q62976). The experiment can be described thus: Induction of BK channel mediated vasorelaxation activity in Kcl-induced contraction in Wistar rat aorta in presence of IbTX. A digest of the protocol: as §2

Calcium-activated potassium channel subunit alpha-1, sequence (Q62976 whole entry): as above

As a reminder, the Emax is the maximal effect, on the per cent scale that the assay sets. Turning to `COc1ccccc1CNC(=O)Cc1ccccc1OC`, in experiment [1], the Emax came to 22%. Regarding `COc1ccccc1CC(=O)Nc1ccc([N+](=O)[O-])cc1`, the Emax in experiment [1] turned out to be 29%.

For `O=C(Cc1ccccc1O)Nc1ccccc1`, the Emax in experiment [1] stood at 40%. A word on the pIC50: it is −log10 of the IC50, conventionally taken in molar units. For the compound `O=C(Cc1ccccc1C(F)(F)F)Nc1ccccc1F`, in experiment [1], the maximal effect (Emax) stood at 55%. Further, the pIC50 in experiment [2] was 4.56. Take `COc1ccccc1C(=O)NCc1ccccc1[N+](=O)[O-]`: in experiment [1], the Emax was 29%. In the case of `COc1ccccc1C(=O)NCc1ccccc1`, the Emax in experiment [1] worked out at 23%.

In the case of `O=C(Cc1ccccc1O)NCc1ccccc1`, the Emax in experiment [1] was 33%. On the same count and under the same terms, the figure for `O=C(Cc1ccccc1C(F)(F)F)Nc1cc(Cl)ccc1O` is 50%; for `COc1ccccc1CC(=O)Nc1ccccc1F` it is 28%. On the same count and under the same terms, the value for `COc1ccccc1CC(=O)NCc1ccccc1` was 25%. With `COc1ccccc1CC(=O)Nc1cc(C)ccc1O`, in experiment [1], the Emax came out at 61%. In addition, the pIC50 in experiment [2] was 4.61. `COc1ccccc1CNC(=O)c1ccccc1OC`: the Emax in experiment [1] came to 16%. Same read-out and setting: the value for `O=C(Cc1ccccc1O)NCc1ccccc1[N+](=O)[O-]` was 40%; that for `O=C(NCc1ccccc1[N+](=O)[O-])c1ccccc1O` was 47%.

As to `Cc1cc([N+](=O)[O-])ccc1NC(=O)Cc1ccccc1O`, the Emax in experiment [1] worked out at 84%; in experiment [3] it was 32%. In experiment [2], the pIC50 was 4.70. In the case of `O=C(Cc1ccccc1O)Nc1ccccc1F`, the Emax in experiment [1] was 43%. On the same count and under the same terms, the figure for `COc1ccccc1CC(=O)Nc1cc([N+](=O)[O-])ccc1OC` is 21%; for `COc1ccccc1CC(=O)Nc1cc(Cl)ccc1O` it is 37%; for `O=C(NCc1ccccc1)c1ccccc1O` it is 47%. For the compound `O=c1[nH]c2cc(C(F)(F)F)ccc2n1-c1cc(C(F)(F)F)ccc1O`, the pIC50 in experiment [2] is 5.36. As for `COc1ccc([N+](=O)[O-])cc1NC(=O)Cc1ccccc1O`, the Emax in experiment [1] stood at 82%. Besides, the pIC50 in experiment [2] was 4.74. Regarding `O=C(Cc1ccccc1O)Nc1ccc([N+](=O)[O-])cc1`, the Emax in experiment [1] turned out to be 79%. In addition, in experiment [2], the pIC50 is 4.64. Consider `COc1ccccc1CNC(=O)Cc1ccccc1O`, for which the Emax in experiment [1] amounted to 40%.

(Values after ChEMBL document CHEMBL1149815, “New amido derivatives as potential BKCa potassium channel activators. XI” (Eur J Med Chem, 2008).)
